Results collected from several papers.
Lines come from different studies, so protocols differ.
PTGS1: Prostaglandin G/H synthase 1 (PTGS1, Ovis aries, UniProt P05979)
ALDH3A1: Aldehyde dehydrogenase, dimeric NADP-preferring (ALDH3A1, Homo sapiens, UniProt P30838)
rep papain-like protease: Replicase polyprotein 1ab, papain-like protease (rep, Porcine epidemic diarrhea virus, UniProt P0C6Y4)

SMILES	target	read-out	action	method	IC50 [µM]
COc1ccc(C=NNC(=O)c2cc(-c3ccccc3)n(-c3ccc(S(N)(=O)=O)cc3)n2)cc1OC	PTGS1	enzyme activity	inhibitor		9.78
OC[C@H]1O[C@@H](Oc2ccc(O)c3cccc(O)c23)[C@H](O)[C@@H](O)[C@@H]1O	ALDH3A1	enzyme activity	inhibitor	fluorescence	< 10
NC(=O)c1nnn(Cc2cc(Cl)c(C(=O)c3ccc(Cl)cc3)c(Cl)c2)c1N	D(1A) dopamine receptor (DRD1, Homo sapiens, UniProt P21728)	cAMP	antagonist		7.98
COc1cc(NC(=O)c2cnn(-c3ccc([N+](=O)[O-])cc3)c2C(F)(F)F)cc(OC)c1	PTGS1	enzyme activity	inhibitor		1.74
Nc1ncnc2c1ncn2[C@@H]1C(F)=C(CO)[C@@H](O)[C@H]1O	Adenosylhomocysteinase (AHCY, Homo sapiens, UniProt P23526)	enzyme activity	inhibitor		0.15
O=C(NCc1cc(O)c(O)c(Br)c1)c1ccc(OC(F)(F)F)cc1	rep papain-like protease	enzyme activity	inhibitor	FRET	9.96
COc1ccc(N2CCN(Cc3cn4c(-c5ccc(Br)cc5)nnc4s3)CC2)cc1	Aifm2 (Mus musculus, UniProt Q8BUE4, A354T/L360F)	enzyme activity	inhibitor	absorbance	~0.518
O=C(NCc1cc(O)c(O)c(Br)c1)c1ccccc1	rep papain-like protease	enzyme activity	inhibitor	FRET	12.7
COc1nc2ccc(Br)cc2cc1[C@@H](c1ccccc1)[C@@](O)(CCN(C)C)c1cccc2ccccc12	ALDH3A1	enzyme activity	inhibitor	fluorescence	< 10
Cn1c(C(=O)NCc2cc(O)c(O)c(Br)c2)cc2ccccc21	rep papain-like protease	enzyme activity	inhibitor	FRET	8.08
COCCNc1nc(NCc2cccc(C(=O)Nc3ccc(OC)cc3)c2)nc2[nH]cnc12	Inositol polyphosphate multikinase (IPMK, Homo sapiens, UniProt Q8NFU5)	enzyme activity	inhibitor		63
O=C(NCc1cc(O)c(O)c(Br)c1)c1nccs1	rep papain-like protease	enzyme activity	inhibitor	FRET	4.1
NS(=O)(=O)c1ccc(-n2nc(C(=O)NN=Cc3ccccc3O)cc2-c2ccccc2)cc1	PTGS1	enzyme activity	inhibitor		3.91
CC#CC(=O)N1CC[C@@H](n2c(=O)n(-c3ccc(Oc4ccccc4)cc3)c3c(N)ncnc32)C1	Dual specificity mitogen-activated protein kinase kinase 2 (MAP2K2, Homo sapiens, UniProt P36507)	enzyme activity	inhibitor		> 5
NS(=O)(=O)c1ccc(-n2nc(C(=O)NN3C(=O)c4ccccc4C3=O)cc2-c2ccccc2)cc1	PTGS1	enzyme activity	inhibitor		6.72
CCC(C(=O)NCc1cc(O)c(O)c(Br)c1)c1ccccc1 (stereo not shown)	rep papain-like protease	enzyme activity	inhibitor	FRET	10.6
NS(=O)(=O)c1ccc(-n2nc(C(=O)NN=Cc3ccc(O)cc3)cc2-c2ccccc2)cc1	PTGS1	enzyme activity	inhibitor		3.84
O=C(NCc1cc(O)c(O)c(Br)c1)N1CCCC1	Replicase polyprotein 1ab, main protease (rep, Porcine epidemic diarrhea virus, UniProt P0C6Y4)	enzyme activity	inhibitor	FRET	2.88
N=C(N)c1ccc2nc(-c3cc(CC(=O)N[C@@H](CC(=O)O)C(=O)O)cc(-c4cc(S(N)(=O)=O)ccc4O)c3O)[nH]c2c1	Coagulation factor VII (F7, Homo sapiens, UniProt P08709)	enzyme activity	inhibitor		0.035
